Measured values as given in ChEMBL document CHEMBL3588761, “Design, synthesis and characterization of dual inhibitors against new targets FabG4 and HtdX of Mycobacterium tuberculosis” (Eur J Med Chem, 2015).
pIC50: −log10 of the molar value. Calls of active or inactive are those of the source. The rule behind the calls is not given here.

Columns and labels:
[1] = Inhibition of Mycobacterium tuberculosis FabG4 assessed as reduction in NADH to NAD+ conversion using acetoacetyl-CoA substrate by UV-visible spectrophotometry; settings: for pIC50: read-out: IC50
Method in brief: (§1)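 50 mM HEPES pH 7.4 at 25 °C with 1 µM FabG4, 0.2 mM β-NADH, 0.5 mM acetoacetyl-CoA and 5% methanol. Started with substrate; A340 decrease read every 2 min. IC50 taken graphically from dose-response plots. Mode found by varying NADH at three inhibitor levels, using Lineweaver-Burk plots.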

[2] = Inhibition of Mycobacterium tuberculosis HtdX using crotonoyl-CoA substrate by UV-visible spectrophotometry; settings: for pIC50: read-out: IC50
Method in brief: (§2)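 50 mM HEPES pH 7.5 with 100 mM NaCl at 25 °C, containing 100 nM HtdX, 10 µM crotonoyl-CoA and 5% methanol. Started with substrate; A263 decrease read every 2 min. IC50 taken graphically from dose-response plots. Mode found by varying crotonoyl-CoA at three inhibitor levels, using Lineweaver-Burk plots.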

[3] = system: Mycobacterium tuberculosis; assay: Competitive inhibition of Mycobacterium tuberculosis HtdX using varying crotonoyl-CoA substrate by UV-visible spectrophotometry; method in brief: as §2
[4] = system: Mycobacterium tuberculosis; assay: Binding affinity to Mycobacterium tuberculosis HtdX assessed as binding constant at 25 degC by isothermal titration calorimetry
Method in brief: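 HtdX at 10 µM in 50 mM HEPES pH 7.5 with 100 mM NaCl in the cell, titrated at 25 °C with 500 µM ligand in 5% methanol-buffer (0.4 µL then 19 × 2 µL). Buffer-ligand reference subtracted. Isotherm fitted to a one-site model.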

[5] = system: Mycobacterium tuberculosis; assay: Induction of changes in secondary structure of Mycobacterium tuberculosis HtdX assessed as helix level at 50 uM by CD spectroscopy (reference value: 12.2%)
[6] = system: Mycobacterium tuberculosis; assay: Induction of changes in secondary structure of Mycobacterium tuberculosis HtdX assessed as beta-sheet level at 50 uM by CD spectroscopy (reference value: 40.1%)
[7] = system: Mycobacterium tuberculosis; assay: Induction of changes in secondary structure of Mycobacterium tuberculosis HtdX assessed as turns level at 50 uM by CD spectroscopy (reference value: 12.6%)
[8] = system: Mycobacterium tuberculosis; assay: Induction of changes in secondary structure of Mycobacterium tuberculosis HtdX assessed as unordered level at 50 uM by CD spectroscopy (reference value: 35.2%)
[9] = system: Mycolicibacterium smegmatis; assay: Antimycobacterial activity against Mycobacterium smegmatis str. MC2 155 assessed as inhibition of microbial growth incubated for 24 hrs by REMA method; type: functional; settings: str. MC2 155, 24 h
Method in brief: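 M. smegmatis mc2155 grown in 7H9 broth with 0.2% glycerol and 0.05% Tween 80 at 37 °C, 120 rpm, to mid-log (OD595 ~0.5). Diluted to OD595 0.0005 and exposed to drug for 24 h at 37 °C. Then 0.02% resazurin added for 40 min. MIC is the lowest concentration preventing the blue-to-pink change. Two repeats, averaged.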

[10] = system: Mycobacterium tuberculosis; assay: Competitive inhibition of Mycobacterium tuberculosis FabG4 assessed as reduction in NADH to NAD+ conversion using acetoacetyl-CoA substrate and varying NADH levels by UV-visible spectrophotometry; method in brief: as §1
[11] = system: Mycobacterium tuberculosis; assay: Binding affinity to Mycobacterium tuberculosis FabG4 assessed as first binding constant at 25 degC by isothermal titration calorimetry
Method in brief: (§3)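 FabG4 at 4.5 µM in 50 mM HEPES pH 7.4 in the cell, titrated at 25 °C with 500 µM ligand in 5% methanol-buffer (0.4 µL then 19 × 2 µL, 120 s spacing). Buffer-ligand reference titration subtracted. Two sequential binding events, per monomer of the homodimer.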

[12] = system: Mycobacterium tuberculosis; assay: Binding affinity to Mycobacterium tuberculosis FabG4 assessed as second binding constant at 25 degC by isothermal titration calorimetry; method in brief: as §3
[13] = system: Mycobacterium tuberculosis; assay: Induction of changes in secondary structure of Mycobacterium tuberculosis FabG4 assessed as helix level at 50 uM by CD spectroscopy (reference value: 25.9%)
[14] = system: Mycobacterium tuberculosis; assay: Induction of changes in secondary structure of Mycobacterium tuberculosis FabG4 assessed as beta-sheet level at 50 uM by CD spectroscopy (reference value: 6%)
[15] = system: Mycobacterium tuberculosis; assay: Induction of changes in secondary structure of Mycobacterium tuberculosis FabG4 assessed as turns level at 50 uM by CD spectroscopy (reference value: 34.6%)
[16] = system: Mycobacterium tuberculosis; assay: Induction of changes in secondary structure of Mycobacterium tuberculosis FabG4 assessed as unordered level at 50 uM by CD spectroscopy (reference value: 33.5%)
[17] = Drug metabolism in culture media assessed as isoniazid release in presence of Mycobacterium smegmatis str. MC2 155 incubated for 24 hrs by HPLC method; type: physicochemical
Method in brief: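 Compound incubated in culture medium with M. smegmatis for 24 h. Culture then lyophilised, redissolved and run on HPLC (100% methanol eluent, 1.2 mL/min), checking for an isoniazid peak.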

[18] = system: Mycolicibacterium smegmatis; assay: Inhibition of biofilm formation of Mycobacterium smegmatis str. MC2 155 at 20 ug/ml incubated at 37 degC without shaking for 4 weeks; type: functional; settings: str. MC2 155, 672 h
Method in brief: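 M. smegmatis mc2155 planktonic culture inoculated at 1% into Sauton's minimal medium without Tween-80. Inhibitor at 5, 10, 20, 50 and 100 µg/mL, with a no-inhibitor control. Plates sealed and held static at 37 °C for 4 weeks; biofilm formation assessed visually.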

Row | SMILES | IC50 [2] | pIC50 [1] | pIC50 [2] | MIC [9] | further results
1 | O=C(O)[C@@H]1C(=O)N(c2ccccc2)[C@H]1c1ccco1 (relative stereo) | Not Active | – | – | – | IC50 [1]: Not Active
2 | O=C(NNC(=O)[C@@H]1C(=O)N(c2ccccc2)[C@H]1c1cccs1)c1ccncc1 (relative stereo) | – | 4.58 | 4.99 | 20 µg/mL | inhibition [3]: Active; K [4]: 4.21 ×10⁵ /M; Activity [5]: 11.1%; Activity [6]: 50.6%; Activity [7]: 2.6%; Activity [8]: 35.7%
3 | O=C(NNC(=O)[C@@H]1C(=O)N(c2ccccc2)[C@H]1c1ccncc1)c1ccccc1 (relative stereo) | Not Active | 4.40 | – | – | –
4 | O=C(O)[C@@H]1C(=O)N(c2ccccc2)[C@H]1c1cccs1 (relative stereo) | Not Active | – | – | – | IC50 [1]: Not Active
5 | NNC(=O)c1ccncc1 [ISONIAZID] | – | – | – | 10 µg/mL | –
6 | O=C(NNC(=O)[C@@H]1C(=O)N(c2ccccc2)[C@H]1c1ccco1)c1ccncc1 (relative stereo) | – | 4.56 | 4.75 | 15 µg/mL | –
7 | O=C(NNC(=O)[C@@H]1C(=O)N(c2ccccc2)[C@H]1c1ccncc1)c1ccncc1 (relative stereo) | – | 4.82 | 4.65 | 15 µg/mL | inhibition [10]: Active; K [11]: 2.98 ×10⁵ /M; K [12]: 1.15 ×10³ /M; Activity [13]: 30%; Activity [14]: 5.7%; Activity [15]: 29.8%; Activity [16]: 34.4%; Drug metabolism [17]: metabolite_notdetected; inhibition at 20 µg/mL [18]: 100%
8 | O=C(O)[C@@H]1C(=O)N(c2ccccc2)[C@H]1c1ccncc1 (relative stereo) | Not Active | 4.19 | – | – | –
9 | O=C1[C@@H](CO)[C@H](c2ccncc2)N1c1ccccc1 (relative stereo) | Not Active | 3.18 | – | – | –
